Assay results as given in ChEMBL document CHEMBL2396655, “Design, synthesis, and biological evaluation of (E)-N-aryl-2-arylethenesulfonamide analogues as potent and orally bioavailable microtubule-targeted anticancer agents” (J Med Chem, 2013).
Converted amounts (≈) assume the structure as drawn. The source made the active and inactive calls. No cut-off for these calls is given here.

Legend:
OVCAR-3 = assay: Cytotoxicity against human OVCAR3 cells after 96 hrs by trypan blue exclusion assay; assay type: functional; settings: OVCAR-3, 96 h
Summary of the method: (§1)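 Cells were grown in DMEM or RPMI with 10% FBS and plated at 2.5×10⁴ cells/well in 12-well dishes. Compounds were added 24 h later at various concentrations. After 96 h, viable cells were counted by trypan blue exclusion from duplicate wells. Results are the mean of two independent experiments.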

NCI-H417 = assay: Cytotoxicity against human NCI-N417 cells after 96 hrs by trypan blue exclusion assay; assay type: functional; settings: NCI-H417, 96 h
Summary of the method: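 Cells grown in DMEM or RPMI with 10% FBS and 1 unit/mL penicillin-streptomycin, seeded in 12-well dishes at 2.5 ×10⁴ cells/mL/well. Compound added 24 h later at various concentrations. Viable cells counted by trypan blue exclusion from duplicate wells after 96 h. Value taken from dose-response curves of two independent experiments.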

BT-20 = assay: Cytotoxicity against human BT20 cells after 96 hrs by trypan blue exclusion assay; assay type: functional; settings: BT-20, 96 h; summary of the method: as §1
LNCaP = assay: Cytotoxicity against human LNCAP cells after 96 hrs by trypan blue exclusion assay; assay type: functional; summary of the method: as §1
K562 = assay: Cytotoxicity against human K562 cells after 96 hrs by trypan blue exclusion assay; assay type: functional, cell-based; summary of the method: as §1
[1] = Cytotoxicity against human U87 cells after 96 hrs by sulforhodamine B assay; assay type: functional, cell-based, U-87MG ATCC; settings: U-87 MG
[2] = Cytotoxicity against human H80 cells after 96 hrs by trypan blue exclusion assay; assay type: functional; settings: H80, 96 h; summary of the method: as §1
DU-145 = assay: Cytotoxicity against human DU145 cells after 96 hrs by trypan blue exclusion assay; assay type: functional, cell-based; summary of the method: as §1
A-431 = assay: Cytotoxicity against human A431 cells after 96 hrs by trypan blue exclusion assay; assay type: functional; settings: A-431, 96 h; summary of the method: as §1
[3] = Cytotoxicity against human NAMALWA cells after 96 hrs by trypan blue exclusion assay; assay type: functional; settings: NAMALVA; summary of the method: as §1
[4] = Solubility of the compound in water; assay type: physicochemical
CEM/C2 = assay: Growth inhibition of multidrug-resistant human CEM/C2 cells; assay type: functional
CCRF-CEM [5] = assay: Resistance factor, ratio of GI50 for multidrug-resistant human CEM/C2 cells to GI50 for human CEM cells; assay type: functional
CCRF-CEM [6] = assay: Growth inhibition of human CEM cells; assay type: functional
Bos taurus = species on record: Bos taurus; assay: Inhibition of bovine brain tubulin assessed as destabilization of microtubule polymerization at 10 uM over 40 mins by spectrophotometric analysis
Summary of the method: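 Purified bovine brain tubulin was incubated at 37 °C with 10 μM compound, DMSO or reference agents. Polymerization was followed as rising absorbance at 340 nm over 40 min. Data are representative of three independent experiments.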

## COc1cc(OC)c(/C=C/S(=O)(=O)Nc2ccc(OC)c(O)c2)c(OC)c1
OVCAR-3
  GI50: 100 nM
NCI-H417
  GI50: 10 nM
BT-20
  GI50: 250 nM
LNCaP
  GI50: 50 nM
K562
  Activity: Dose-dependent effect
K562; K562, 96 h
  GI50: 15 nM
  IC50: 15 nM
[1]
  IC50: 26 nM
[2]
  GI50: 25 nM
DU-145
  Activity: Dose-dependent effect
DU-145; DU-145, 96 h
  GI50: 50 nM
  IC50: 30 nM
A-431
  GI50: 600 nM
[3]
  GI50: 25 nM

## COc1cc(OC)c(/C=C/S(=O)(=O)Nc2cc([N+](=O)[O-])c(OC)c([N+](=O)[O-])c2)c(OC)c1
K562
  Activity: Dose-dependent effect
K562; K562, 96 h
  IC50: 10000 nM
DU-145
  Activity: Dose-dependent effect
DU-145; DU-145, 96 h
  IC50: 10000 nM

## COc1ccc(NS(=O)(=O)/C=C/c2c(OC)cc(OCCCC(=O)O)cc2OC)cc1O
K562
  Activity: Dose-dependent effect
K562; K562, 96 h
  IC50: 10000 nM
DU-145
  Activity: Dose-dependent effect
DU-145; DU-145, 96 h
  IC50: 10000 nM

## COc1cc(OC)c(/C=C/S(=O)(=O)Nc2ccc(OC)c(NC(C(=O)O)c3ccc(Cl)cc3)c2)c(OC)c1 (configuration not stated)
[4]
  solubility: 10000 µg/mL (≈ 17.8 mM)
K562
  Activity: Dose-dependent effect
K562; K562, 96 h
  IC50: 15 nM
DU-145
  Activity: Dose-dependent effect
DU-145; DU-145, 96 h
  IC50: 75 nM

## CC[C@@]1(O)C(=O)OCc2c1cc1n(c2=O)Cc2cc3ccccc3nc2-1 [CAMPTOTHECIN]
CEM/C2
  GI50: 1000 nM
CCRF-CEM [5]
  RatioGI50: 500
CCRF-CEM [6]
  GI50: 2 nM

## O=S(=O)(/C=C/c1ccccc1)Nc1ccc(Cl)cc1
K562
  Activity: Dose-dependent effect
K562; K562, 96 h
  IC50: 20000 nM
DU-145
  Activity: Dose-dependent effect
DU-145; DU-145, 96 h
  IC50: 20000 nM

## COc1ccc(NS(=O)(=O)/C=C/c2ccc(OC)cc2OC)cc1
K562
  Activity: Dose-dependent effect
K562; K562, 96 h
  IC50: 15000 nM
DU-145
  Activity: Dose-dependent effect
DU-145; DU-145, 96 h
  IC50: 15000 nM

## COc1cc(OC)c(/C=C/S(=O)(=O)Nc2ccc(OC)c(NC(C(=O)O)c3ccc(F)cc3)c2)c(OC)c1 (configuration not stated)
[4]
  solubility: 10000 µg/mL (≈ 18.3 mM)
K562
  Activity: Dose-dependent effect
K562; K562, 96 h
  IC50: 20 nM
DU-145
  Activity: Dose-dependent effect
DU-145; DU-145, 96 h
  IC50: 75 nM

## COC(=O)C(C)(C)Nc1cc(NS(=O)(=O)/C=C/c2c(OC)cc(OC)cc2OC)ccc1OC
K562
  Activity: Dose-dependent effect
K562; K562, 96 h
  IC50: 300 nM
DU-145
  Activity: Dose-dependent effect
DU-145; DU-145, 96 h
  IC50: 200 nM

## COc1ccc(NS(=O)(=O)/C=C/c2c(F)cc(F)cc2F)cc1
K562
  Activity: Dose-dependent effect
K562; K562, 96 h
  IC50: 15000 nM
DU-145
  Activity: Dose-dependent effect
DU-145; DU-145, 96 h
  IC50: 75000 nM

## COc1cc(OC)c(/C=C/S(=O)(=O)Nc2ccc(OC)c(NCC(=O)O)c2)c(OC)c1
Bos taurus
  inhibition: Active
[4]
  solubility: 10000 µg/mL (≈ 22.1 mM)
K562
  Activity: Dose-dependent effect
K562; K562, 96 h
  IC50: 20 nM
DU-145
  Activity: Dose-dependent effect
DU-145; DU-145, 96 h
  IC50: 400 nM
